Reference: ChEMBL document CHEMBL4387746, “Chemical conversion of nicotinamide into type I positive allosteric modulator of α7 nAChRs” (Bioorg Med Chem Lett, 2019)
Calls of active or inactive are those of the source. The rule behind the calls is not given here.

Columns and labels:
Assay type in all cases: cell-based
[1] = target: T1, Neuronal acetylcholine receptor subunit alpha-7 (Homo sapiens, UniProt P36544); assay: (§1) Positive allosteric modulation activity at human alpha7 nAChR expressed in Xenopus laevis oocytes assessed as increase in acetylcholine-induced channel current at 10 uM at -90 mV holding potential preincubated for 2 mins followed by co-application with acetylcholine for 10 secs by two-electrode voltage clamp method relative to control
In short: (§2)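 Human α7 nAChR expressed in Xenopus laevis oocytes and recorded by two-electrode voltage clamp. Each compound was tested at 10 μM with 100 μM ACh. Data come from 2–5 individual oocytes.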

[2] = target: T1, Neuronal acetylcholine receptor subunit alpha-7; assay: Agonist activity at human alpha7 nAChR expressed in Xenopus laevis oocytes assessed as increase in channel current at -90 mV holding potential by two-electrode voltage clamp method
[3] = target: T1, Neuronal acetylcholine receptor subunit alpha-7; assay: as §1, with “current” for “current at 10 uM”, “method” for “method relative to control”
In short: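 Human α7 nAChR was recorded in Xenopus oocytes by two-electrode voltage clamp, with 100 μM ACh as agonist. EC50 is the compound concentration giving half of the maximum activation effect. Data come from 2–5 individual oocytes.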

[4] = target: T1, Neuronal acetylcholine receptor subunit alpha-7; assay: Positive allosteric modulation activity at alpha7 nAChR (unknown origin) expressed in Xenopus laevis oocytes assessed as increase in acetylcholine-induced channel current at 10 uM at -90 mV holding potential by two-electrode voltage clamp method relative control; in short: as §2
[5] = target: Neuronal acetylcholine receptor; alpha3/beta4 (Rattus norvegicus) (UniProt P04757+P12392); assay: as §1, with “rat alpha3beta4” for “human alpha7”
[6] = target: T2, 5-hydroxytryptamine receptor 3A (Homo sapiens) (UniProt P46098); assay: as §1, with “5-HT3A receptor” for “alpha7 nAChR”
T2 sequence (whole entry): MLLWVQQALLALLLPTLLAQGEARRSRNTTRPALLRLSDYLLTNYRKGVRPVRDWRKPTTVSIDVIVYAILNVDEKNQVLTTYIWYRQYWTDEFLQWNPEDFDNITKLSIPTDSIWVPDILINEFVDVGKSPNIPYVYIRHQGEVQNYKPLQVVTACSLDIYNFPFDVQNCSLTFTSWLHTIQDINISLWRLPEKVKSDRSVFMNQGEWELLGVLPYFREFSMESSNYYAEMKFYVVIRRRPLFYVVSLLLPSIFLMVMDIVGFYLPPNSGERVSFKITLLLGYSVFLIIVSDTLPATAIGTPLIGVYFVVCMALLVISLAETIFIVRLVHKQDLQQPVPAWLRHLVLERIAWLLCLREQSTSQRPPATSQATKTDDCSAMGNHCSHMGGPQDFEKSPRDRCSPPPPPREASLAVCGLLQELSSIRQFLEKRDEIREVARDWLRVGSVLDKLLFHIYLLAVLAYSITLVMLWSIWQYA

[7] = target: T1, Neuronal acetylcholine receptor subunit alpha-7; assay: as §1, with “at 0.1 uM to 30” for “at 10”
In short: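 A control current to 100 μM ACh alone was recorded first. Oocytes expressing α7 nAChR were then preincubated 2 min with compound at 0.1–30 μM, followed by co-application with 100 μM ACh for 10 s. Peak currents were normalised to the 100 μM ACh-alone amplitude. Data were fitted for EC50, Emax and Hill coefficient, n = 4 per point.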

[8] = target: Neuronal acetylcholine receptor; alpha4/beta2 (Rattus norvegicus) (UniProt P09483+P12390); assay: as §1, with “rat alpha4beta2” for “human alpha7”
[9] = target: T1, Neuronal acetylcholine receptor subunit alpha-7; assay: as §1, with “current by measuring maximum efficacy of acetylcholine” for “current”, “(reference value: 339%)” for “relative to control”
In short: (§3)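 ACh concentration-response on α7-expressing Xenopus oocytes, run without compound or after 2 min preincubation with 10 μM compound. Peak currents were normalised to the current evoked by 100 μM ACh alone. Curves were fitted for Emax, ACh EC50 and Hill coefficient, n = 4 per point.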

[10] = target: T1, Neuronal acetylcholine receptor subunit alpha-7; assay: Induction of desensitization of human alpha7 nAChR expressed in Xenopus laevis oocytes assessed as acetylcholine-induced channel desensitization time constant at 10 uM at -90 mV holding potential by two-electrode voltage clamp method (reference value: 6.37 +/- 2.56)
[11] = target: T1, Neuronal acetylcholine receptor subunit alpha-7; assay: as §1, with “current by measuring maximum efficacy of acetylcholine” for “current”; in short: as §3

T1 sequence (P36544 whole entry): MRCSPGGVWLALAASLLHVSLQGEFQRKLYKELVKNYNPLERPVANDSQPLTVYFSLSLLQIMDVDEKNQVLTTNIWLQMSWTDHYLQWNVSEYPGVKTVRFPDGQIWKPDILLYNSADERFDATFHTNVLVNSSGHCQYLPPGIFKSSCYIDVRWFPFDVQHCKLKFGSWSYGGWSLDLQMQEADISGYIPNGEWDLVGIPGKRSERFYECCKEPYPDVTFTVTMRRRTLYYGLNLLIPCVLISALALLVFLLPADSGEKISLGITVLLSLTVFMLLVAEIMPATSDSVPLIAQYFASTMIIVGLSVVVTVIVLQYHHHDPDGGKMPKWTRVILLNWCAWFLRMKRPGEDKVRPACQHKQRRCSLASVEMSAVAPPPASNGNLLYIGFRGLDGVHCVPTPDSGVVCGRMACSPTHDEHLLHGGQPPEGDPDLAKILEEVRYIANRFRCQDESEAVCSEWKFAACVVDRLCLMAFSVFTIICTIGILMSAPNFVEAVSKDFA

| Compound | Emax [1] [%] | Activity [2] | also measured |
| --- | --- | --- | --- |
| Cc1ccc(-c2cnc(N)c(C(=O)Nc3c(C)cccc3Cl)c2)cc1 | 539 | inactive | EC50 [3]: 3.19 µM |
| Cc1cccc(Cl)c1NC(=O)c1cc(-c2ccc([N+](=O)[O-])cc2)cnc1N | 135 | inactive | – |
| Cc1cccc(Cl)c1NC(=O)c1cncc(-c2ccc(F)cc2)c1 | 248 | inactive | – |
| Cc1cccc(Cl)c1NC(=O)c1cc(-c2cccc(F)c2)cnc1N | 86 | inactive | – |
| Cc1cccc(Cl)c1NC(=O)c1cc(-c2ccccc2)cnc1N | 273 | inactive | – |
| Cc1cc(-c2cnc(N)c(C(=O)Nc3ccccc3C)c2)ccc1F | 156 | inactive | – |
| Cc1cccc(Cl)c1NC(=O)c1cc(-c2cccnc2)cnc1N | 138 | inactive | – |
| Cc1ccc(-c2cnc(N)c(C(=O)Nc3c(C)cccc3Cl)c2)c(F)c1 | 372 | inactive | – |
| Cc1cccc(Cl)c1-n1cnc2nc(SCc3ccccc3)sc2c1=O | – | – | Emax [4]: 1630% |
| Cc1ccc(-c2cncc(C(=O)Nc3c(C)cccc3Cl)c2)cc1 | 603 | inactive | EC50 [3]: 1.97 µM |
| Cc1cc(-c2cnc(N)c(C(=O)Nc3c(C)cccc3Cl)c2)ccc1F | 1470 | inactive | Emax [5]: 78%; Emax [6]: 94%; Activity [7]: Dose-dependent effect; Emax [8]: 72%; Emax [9]: 2170%; K [10]: 3.49; fold change (FC) [11]: 7; EC50 [3]: 3.34 µM |
| Cc1cccc(Cl)c1NC(=O)c1cc(-c2ccccc2F)cnc1N | 119 | inactive | – |
| Cc1cccc(Cl)c1NC(=O)c1cc(-c2ccsc2)cnc1N | 153 | inactive | – |
| Cc1cccc(Cl)c1NC(=O)c1cc(-c2ccc(C(F)(F)F)cc2)cnc1N | 164 | inactive | – |
| Cc1cccc(Cl)c1NC(=O)c1cc(-c2ccc(F)c(Cl)c2)cnc1N | 495 | inactive | EC50 [3]: 5.49 µM |
| Cc1cc(F)ccc1-c1cnc(N)c(C(=O)Nc2c(C)cccc2Cl)c1 | 225 | inactive | – |
| Cc1cccc(Cl)c1NC(=O)c1cc(-c2ccc(Cl)cc2)cnc1N | 278 | inactive | – |
| Cc1cccc(Cl)c1NC(=O)c1cc(-c2ccc(F)cc2)cnc1N | 604 | inactive | EC50 [3]: 4.57 µM |

| Compound | Emax [1] [%] | Activity [2] | also measured |
| --- | --- | --- | --- |
| Cc1cccc(Cl)c1NC(=O)c1cc(-c2ccc(OC(F)(F)F)cc2)cnc1N | 153 | inactive | – |
| COc1ccccc1-c1cnc(N)c(C(=O)Nc2c(C)cccc2Cl)c1 | 1010 | inactive | EC50 [3]: 4.32 µM |
| Cc1cccc(Cl)c1NC(=O)c1cc(-c2ccc(F)cc2Cl)cnc1N | 186 | inactive | – |
| Cc1cccc(Cl)c1-n1cnc2ccc(-c3ccc(F)cc3)cc2c1=O | – | – | Emax [4]: 76% |
| Cc1cccc(Cl)c1NC(=O)c1cc(-c2ccoc2)cnc1N | 111 | inactive | – |
| Cc1ccc(Nc2nc3ncn(-c4c(C)cccc4Cl)c(=O)c3s2)cc1 | – | – | Emax [4]: 1620% |
| Cc1cccc(Cl)c1NC(=O)c1cc(-c2ccc(Cl)c(F)c2)cnc1N | 229 | inactive | – |
| COc1ccc(-c2cnc(N)c(C(=O)Nc3c(C)cccc3Cl)c2)cc1 | 531 | inactive | EC50 [3]: 8.5 µM |
| CSc1ccc(-c2cnc(N)c(C(=O)Nc3c(C)cccc3Cl)c2)cc1 | 774 | inactive | EC50 [3]: 4.96 µM |
| CCc1ccc(-c2cnc(N)c(C(=O)Nc3c(C)cccc3Cl)c2)cc1 | 455 | inactive | EC50 [3]: 1.35 µM |
| CC(=O)Nc1ccc(-c2cnc(N)c(C(=O)Nc3c(C)cccc3Cl)c2)cc1 | 109 | inactive | – |
| Cc1cccc(Cl)c1NC(=O)c1cc(-c2ccc(F)cc2)ccc1N | 136 | inactive | – |
| Cc1cccc(Cl)c1NC(=O)c1cncc(-c2ccc(Cl)cc2)c1 | 150 | inactive | – |
| COc1ccc(-c2ccc3ncn(-c4c(C)cccc4Cl)c(=O)c3c2)cc1 | – | – | Emax [4]: 65% |
| Cc1cc(-c2cnc(N)c(C(=O)Nc3ccccc3)c2)ccc1F | 94 | inactive | – |
| COc1cccc(-c2cnc(N)c(C(=O)Nc3c(C)cccc3Cl)c2)c1 | 212 | inactive | – |
| Cc1ccc(-c2cnc(N)c(C(=O)Nc3c(C)cccc3Cl)c2)cc1F | 609 | inactive | EC50 [3]: 3.31 µM |
| Cc1cccc(Cl)c1NC(=O)c1cc(-c2ccc(O)cc2)cnc1N | 257 | inactive | – |
